Results from the array DNA melting data of Ke et al. (doi:10.1101/2024.01.08.574731).

How the values were obtained:
[1] = melting temperature; fluorescence melt of hairpins on a sequencing array, two-state fit, raised by 9.35 °C to match UV melts; details: sodium 0.088 M
In short: (§1)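 Hairpins were imaged by Cy3 fluorescence on a sequenced MiSeq flow cell with annealed Cy3 and quencher oligos, in 50 mM Na-HEPES pH 8.0, 25 mM NaCl, in 2.5 °C steps up to 60 °C. Bootstrapped two-state fits of normalised signals gave melting temperature and folding enthalpy. Four replicates were combined by inverse variance, and fitted temperatures were raised by 9.35 °C to match UV melts.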

[2] = folding enthalpy; higher = less favourable; fluorescence melt of hairpins on a sequencing array, two-state fit; details: sodium 0.088 M
In short: as §1

Sequence	Tm [1] [°C]	folding enthalpy [2] [kcal/mol]
GGACGCGAAAGCGTTTCC ((((((....)))..)))	36.4	-9.28
GGAAGCGAAAGCTGATCC ((((((....)))..)))	36.9	-12.4
GCTATGAAAATAGC (((((....)))))	47.9	-23.4
GCTAAGCGAAAGCTCGGC ((..(((....)))..))	39.7	-19.7
GATCGAGGAAACTCGACC (.(((((....))))).)	41.4	-14.8
GTCGTCCGAAAGGAGAC (((.(((....))))))	49.3	-20.6
GGCAGTGGAAACACCACC ((..(((....)))..))	29.5	-13.2
GTGTCCGGAAACAGACAC (((((.(....).)))))	44.9	-30.1
GGTCTCGAAAGAGCCACC ((((((....)))..)))	43.3	-14.8
GTTTCCGAAAGGAGAAC ((((((....))).)))	34.7	-16.5
GTCACCTCGAAAGAGGAC (((..(((....))))))	26.9	-9.82
GCGTACTCACGC ((((....))))	52.3	-19.5
GGCGACGGAAACACCGCC ((((..(....)..))))	44.5	-29.3
GGCACCACGAAAGTGGCC (((..(((....))))))	38.1	-11.6
GCAAAGGGAAACTTTTGC (((((.(....).)))))	41	-26.8
AGACGGAAACGTCT (((((....)))))	53.5	-21.2
GCTATCGAAAGATCTAGC ((((((....)))..)))	26.1	-11.8
GATAACGGAAACGTTATC (((((((....)))))))	56.4	-47.8
GGTTACGGAAACATAACC (((((.(....).)))))	35.8	-17
TGCGAGAAATCGCA (((((....)))))	54.3	-18.2
GGCACGGGAAACCGTACC ((.((((....)))).))	48.4	-34.4
GATCCCTCTTGGGATC ((((((....))))))	63.7	-36.8
GGTTTTGGAAACGAAACC (((((.(....).)))))	47.5	-43.9

Sequence	Tm [1] [°C]	folding enthalpy [2] [kcal/mol]
GATTACGAAAGTAGATC ((((((....))).)))	29	-19
GATCTACACATAGATC ((((((....))))))	43.2	-44.3
CGTCCGGAAACGGAACG ((((((....))).)))	49.9	-24.9
GATCGAGGATTCGATC ((((((....))))))	57.9	-36.8
GTGCACGAAAGTGTTCAC ((((((....)))..)))	37.4	-12.3
GCCGTGCGAAAGCGCCGC ((.(.((....)).).))	50	-14.4
GCCGTGGGAAACCGTGGC (((..((....))..)))	47.4	-28.2
GCAAGATCGAAAGATTGC (((..(((....))))))	38	-21.3
GCTCTTGGAAACAGGAGC ((((.((....)).))))	48.9	-33.9
GCGGCATCGAAAGATCGC (((..(((....))))))	45.6	-22.7
GATCTAAGTTAGATC ((((((...))))))	37.3	-29.9
GATCGTTTGTACGATC ((((((....))))))	56	-37.3
GCCTTGCGAAAGCCATGC ((.(.((....)).).))	27	-3.66
GCGGTATGCCGC ((((....))))	63	-33.6
GAGGAGGGAAACCTCTTC ((.((((....)))).))	47.8	-27.7
GTGTGGGGAAACTCACAC (((((.(....).)))))	52.3	-36.3
GGGGACGAAAGTCCTCCC ((((((....)))..)))	48.3	-10.8
GCTTGACCGAAAGGTAGC (((..(((....))))))	38.7	-21.4
GCCTGCGGAAACGCAAGC ((.((((....)))).))	48	-18.5
GCATCGCGAAAGCAAGGC ((.(.((....)).).))	39.6	-12.7
GTGCGGGGAAACCCGTGC (..((((....))))..)	53.8	-19.2
GAGGACCGAAAGGTACTC (((.(((....))).)))	64.9	-33.4
GGCAATACGAAAGTAGCC (((..(((....))))))	44.4	-17.9
